Measurements published in ChEMBL document CHEMBL4808167, “Design, Synthesis, and Evaluation of Small Molecule Gαq/11 Protein Inhibitors for the Treatment of Uveal Melanoma” (J Med Chem, 2021).
Activity calls are given as the source filed them. The calls are words filed in the database; no cut-off is given here. Starred links: 1 amine or outer side, 2 acyl side, 3 side chain; linkers in the order of their positions; H or OH if unused. Positions of bridges follow the written chain, without caps; N, C: chain ends. Non-standard residues stand in square brackets, D forms with d. Residues, ends and D or L forms follow the SMILES beside them. *: point of attachment. Leu(3R-OH,Nα-propionyl) = CCC(=O)N[C@H](C(=O)*)[C@H](O)C(C)C; X1 = CC(C)[C@@H](O[*:3])[C@H](N[*:1])C(=O)[*:2]; NMeT = CN[C@H](C(=O)O)[C@@H](C)O; dPhLac = O=C(O)[C@H](O)Cc1ccccc1; NMeA = CN[C@@H](C)C(=O)O; NMeDha = C=C(NC)C(=O)O

Tests used:
[1] = target: T1, GNAQ/GNA11 (Homo sapiens) (UniProt P50148+P29992); test: Inhibition of Galphaq/11 (unknown origin) expressed in CHO cells coexpressing M1 receptor assessed as reduction in carbachol-induced IP1 accumulation at 10 uM preincubated for 1 hr followed by carbachol stimulation and measured after 1 hr by HTRF assay relative to control; format: cell-based; conditions: time 2.0 hrs
[2] = target: T1, GNAQ/GNA11 (Homo sapiens); test: Binding affinity to Galphaq/11 (unknown origin) expressed in HEK293 cells cotransfected with AT1R/Galphaq-RLuc8/ Ggamma2-venus/Gbeta1 assessed as inhibition of Ang-II induced-BRET signal at 100 uM preincubated for 1 hr followed by Ang-II addition by BRET assay; format: cell-based
How it was run: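 HEK293 cells transiently transfected with AT₁R, Gαq-RLuc8, Gγ2-Venus and untagged Gβ1. Replated 24 h later, washed with HBS, starved 10 min, then pretreated with compound for 1 h at 37 °C. AngII added, followed by coelenterazine. BRET ratio taken as Venus emission (520−570 nm) over RLuc8 emission (370−480 nm). Mean ± SD, n = 3.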

CHO [3] = test: Cytotoxicity against chinese hamster CHO cells overexpressing M1 receptor assessed as cell viability at 1.25 to 20 uM after 2 to 24 hrs by CCK8 assay; format: cell-based, Cricetulus griseus; conditions: dose lower 1.25 µM, time lower 2 hrs, dose upper 20 µM, time upper 24 hrs
How it was run: (§1)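 CHO cells stably expressing the M₁ receptor were treated with a range of compound concentrations for 2 h or 24 h. Viability measured by CCK-8 and given as percentage. Mean ± SD of three independent experiments.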

[4] = Antiproliferative activity against human MP41 cells assessed as inhibition of cell growth after 72 hrs by CCK8 assay; format: functional, cell-based; conditions: MP41, 72 h
How it was run: (§2)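 92.1 or MP41 cells in RPMI-1640 with 10% FBS were seeded at 3 × 10³ cells/well. Exposed to serial concentrations for 72 h at 37 °C, 5% CO₂. CCK-8 added for 1−4 h, absorbance read at 450 nm. IC₅₀ from concentration−response curve fit, mean ± SD.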

921 [5] = test: Inhibition of cell migration in human 921 cells at 15 uM incubated for 48 hrs by transwell migration assay; format: functional, cell-based
How it was run: (§3)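 92.1 or MP41 cells (1 × 10⁴/well) seeded in serum-free medium in the upper transwell chamber, with 20% FBS medium below. Left overnight, then treated 48 h. Non-migrated cells swabbed off; cells on the lower side stained with crystal violet 30 min and counted by light microscopy (×40 for migration, ×100 for invasion). Mean ± SD, n = 3.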

921 [6] = test: Inhibition of cell invasion in human 921 cells at 5 to 15 uM incubated for 48 hrs by transwell assay; format: functional, cell-based; conditions: dose 5-15 µM; how it was run: as §3
MP41 [7] = test: Inhibition of cell migration in human MP41 cells at 30 uM incubated for 48 hrs by Transwell migration assay; format: functional, cell-based
How it was run: (§4)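 Transwell migration: 92.1 and MP41 cells (RPMI-1640, 10% FBS) seeded 1 × 10⁴/well in upper chamber in serum-free medium, 20% FBS medium below; overnight at 37 °C, then compound for 48 h. Non-migrated cells swabbed off; lower cells crystal violet-stained 30 min, counted by light microscopy. Mean SD of three independent experiments.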

MP41 [8] = test: Inhibition of cell invasion in human MP41 cells at 5 to 15 uM incubated for 48 hrs by transwell assay; format: functional, cell-based; conditions: dose 5-15 µM; how it was run: as §3
CHO [9] = test: Induction of morphological changes in chinese hamster CHO cells overexpressing M1 receptor at 10 to 20 uM after 2 hrs by light microscopic analysis; format: cell-based, Cricetulus griseus; conditions: dose 10-20 µM
How it was run: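 CHO-M₁ cells were treated with compound at 10 or 20 μM for 2 h, and changes in cell morphology were examined by microscopy.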

[10] = target: T1, GNAQ/GNA11 (Homo sapiens); test: Inhibition of Galphaq/11 (unknown origin) expressed in HEK293 cells cotransfected with AT1R assessed as inhibition of Ang-II induced calcium release at 100 uM preincubated for 30 mins followed by Ang-II addition by Fluo-4AM dye based fluorescence assay; format: cell-based
How it was run: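 HEK293 cells transfected with AT₁R, washed in HBSS with 0.1% BSA and loaded with Fluo-4 AM for 1 h at 37 °C. Washed, then pretreated with compound at 100 μM for 30 min. AngII at varying concentrations added 20 s into the fluorescence recording. Mean ± SD, n = 3.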

CHO [11] = test: Cytotoxicity against chinese hamster CHO cells overexpressing M1 receptor assessed as cell viability at 5 uM after 2 hrs by CCK8 assay; format: cell-based, Cricetulus griseus; how it was run: as §1
MP41 [12] = test: Inhibition of cell migration in human MP41 cells at 15 uM incubated for 48 hrs by transwell migration assay; format: functional, cell-based; how it was run: as §4
[13] = Antitumor activity against human MP41 cells xenografted in nude BALB/c mouse assessed as tumor growth inhibition at 10 mg/kg, ip administered for once daily for 21 days and measured every 3 days; format: functional; conditions: 504 h, time 21 day, read-out: TGI
How it was run: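 MP41 tumours were passaged subcutaneously mouse-to-mouse in nude BALB/c mice (6−8 weeks, 20−25 g). Tertiary recipients randomized, n = 8/group, given 10 or 30 (mg/kg)/d ip or vehicle for 21 days. Tumour size (V = A × B² × π/6, caliper) and body weight taken every 3 days; tumours excised and weighed on day 22. TGI computed versus the vehicle group.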

[14] = Antiproliferative activity against human 92.1 cells assessed as inhibition of cell growth after 72 hrs by CCK8 assay; format: functional, cell-based; conditions: Homo sapiens, 921, 72 h; how it was run: as §2
GNAQ/GNA11 [15] = target: T2, GNAQ/GNA11 (Homo sapiens, UniProt P50148+P29992); test: Inhibition of Galphaq/11 (unknown origin); format: protein assay
T2 sequence (P50148 whole entry): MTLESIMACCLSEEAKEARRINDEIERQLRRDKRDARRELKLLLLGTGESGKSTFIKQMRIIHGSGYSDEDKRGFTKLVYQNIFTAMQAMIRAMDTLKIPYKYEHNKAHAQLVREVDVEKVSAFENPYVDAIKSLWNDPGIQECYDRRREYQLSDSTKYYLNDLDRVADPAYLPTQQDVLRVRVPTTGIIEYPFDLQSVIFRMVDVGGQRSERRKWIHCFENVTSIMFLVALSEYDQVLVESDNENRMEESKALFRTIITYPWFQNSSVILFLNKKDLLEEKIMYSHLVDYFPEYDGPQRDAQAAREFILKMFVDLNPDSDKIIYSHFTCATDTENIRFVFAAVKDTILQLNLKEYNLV
T2 sequence (P29992 whole entry): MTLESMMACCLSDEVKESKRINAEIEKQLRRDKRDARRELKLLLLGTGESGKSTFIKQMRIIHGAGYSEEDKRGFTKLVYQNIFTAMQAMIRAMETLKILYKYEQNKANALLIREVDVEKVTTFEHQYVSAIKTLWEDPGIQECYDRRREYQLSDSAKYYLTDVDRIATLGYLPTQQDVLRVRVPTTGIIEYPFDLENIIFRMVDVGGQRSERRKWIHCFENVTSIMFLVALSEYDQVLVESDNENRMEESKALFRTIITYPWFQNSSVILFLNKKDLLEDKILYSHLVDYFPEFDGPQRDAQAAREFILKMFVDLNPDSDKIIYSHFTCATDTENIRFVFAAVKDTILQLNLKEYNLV
How it was run: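 Carbachol-stimulated IP₁ accumulation in CHO cells stably expressing the M₁ receptor, read by HTRF. Cells (2 × 10⁴/well) in assay buffer with 0.2% BSA were preincubated with compound for 1 h at 37 °C. Carbachol (final 9 μM, ~EC₈₀) was then added with LiCl (final 20 mM) for 1 h at 37 °C plus 1 h at room temperature. Values are % inhibition at 10 μM or IC₅₀, three independent experiments.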

GNAQ/GNA11 [16] = target: T2, GNAQ/GNA11; test: Inhibition of Galphaq/11 (unknown origin) expressed in CHO cells coexpressing M1 receptor assessed as reduction in carbachol-induced IP1 accumulation preincubated for 1 hr followed by carbachol stimulation and measured after 1 hr by HTRF assay; format: cell-based

inhibition [1]	Activity [2]	Activity [10]	IC50 (GNAQ/GNA11 [16])	SMILES	Activity (CHO [3])	IC50 [4]	inhibition 921 [5]	inhibition 921 [6]	inhibition (MP41 [7])	inhibition (MP41 [8])	Activity (CHO [9])	Activity (CHO [11])	inhibition (MP41 [12])	inhibition in vivo at 10 mg/kg [13]	IC50 [14]	IC50 (GNAQ/GNA11 [15])
25.8%	Active	inactive	–	N[C@H](CSSC[C@@H](N)C(=O)N1CCn2cc(-c3ccccc3)nc2[C@@H]1CC1CCCCC1)C(=O)N1CCn2cc(-c3ccccc3)nc2[C@@H]1CC1CCCCC1	Toxic	10.5 µM	Active	Active	Active	Active	Toxic	Toxic	Active	35.9%	6.8 µM	–
–	–	–	–	C=C1C(=O)N[C@@H](C)C(=O)N(C)[C@@H](C)C(=O)N[C@@H]([C@H](OC(=O)[C@@H](NC(=O)CC)[C@H](O)C(C)C)C(C)C)C(=O)N(C)[C@@H]([C@@H](C)OC)C(=O)O[C@H](C(C)C)[C@H](NC(C)=O)C(=O)O[C@H](Cc2ccccc2)C(=O)N1C (Ac-[X1][dPhLac][NMeDha]A[NMeA][X1](Leu(3R-OH,Nα-propionyl))[NMeT](Me); ester 1-C)	–	–	–	–	–	–	–	–	–	–	–	0.032 µM
34%	–	–	48.6 µM	N[C@@H](Cc1ccc(O)cc1)C(=O)N1CCn2cc(-c3ccccc3)nc2[C@@H]1CC1CCCCC1	–	22.6 µM	–	–	–	–	–	–	–	–	10.7 µM	–
32.6%	Active	inactive	–	N[C@@H](CS)C(=O)N1CCn2cc(-c3ccccc3)nc2[C@@H]1CC1CCCCC1	–	2.3 µM	Active	Active	Active	Active	–	–	Active	–	4.8 µM	–
